Assays:
RD-HGA16 = test: Ratio of Ke for NPS Asn107 mutant receptor to Ke for NPS Ile107 mutant receptor expressed in RD-HGA16 cells; type: cell-based
[1] = Antagonist activity at NPS Asn107 mutant receptor expressed in RD-HGA16 cells assessed by calcium mobilization by FlexStation assay; type: functional
How it was run: (§1)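 Cells loaded with calcium3 dye for 1 h; calcium mobilization read on FlexStation. Compounds tested separately for intrinsic activity and for inhibition of NPS. Ke from an 8-point half-log NPS concentration-response run with and without one compound concentration, at least two concentrations giving at least four-fold rightward EC50 shift; Ke = [L]/(DR-1). Mean ± SE, at least three independent experiments.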

[2] = Antagonist activity at NPS Ile107 mutant receptor expressed in RD-HGA16 cells assessed by calcium mobilization by FlexStation assay; type: functional; how it was run: as §1
[3] = Antagonist activity at NPS Ile107 mutant receptor expressed in RD-HGA16 cells; type: functional; how it was run: as §1
[4] = Antagonist activity at NPS Asn107 mutant receptor expressed in RD-HGA16 cells; type: functional; how it was run: as §1

| Compound | Ratio Ke (RD-HGA16) | Ke [1] | Ke [2] | Kb [3] | Kb [4] | Kb ([1]; RD-HGA16) | Kb ([2]; RD-HGA16) |
| --- | --- | --- | --- | --- | --- | --- | --- |
| N[C@H](Cc1ccccc1)C(=O)N1CCN2C(=O)OC(c3ccccc3)(c3ccccc3)C2C1 (stereo partly specified) | 5.1 | 4640 nM | 911 nM | – | – | – | – |
| O=C(OCc1ccccc1)N1CCN2C(=O)OC(c3ccccc3)(c3ccccc3)C2C1 (stereo unspecified) | 1 | 353 nM | 354 nM | – | – | – | – |
| O=C(NCCCc1ccccc1)N1CCN2C(=O)OC(c3ccccc3)(c3ccccc3)C2C1 (stereo unspecified) | 1.3 | 417 nM | 309 nM | – | – | – | – |
| CCOC(=O)CNC(=O)N1CCN2C(=O)OC(c3ccccc3)(c3ccccc3)C2C1 (stereo unspecified) | 1.7 | 1260 nM | 726 nM | – | – | – | – |
| O=C(COc1ccc(F)cc1)N1CCN2C(=O)OC(c3ccccc3)(c3ccccc3)C2C1 (stereo unspecified) | 1.1 | 267 nM | 244 nM | – | – | – | – |
| O=C(NCCN1CCCCC1)N1CCN2C(=O)OC(c3ccccc3)(c3ccccc3)C2C1 (stereo unspecified) | 4.5 | 490 nM | 109 nM | – | – | – | – |
| O=C(NCc1ccccc1)N1CCN2C(=O)OC(c3ccccc3)(c3ccccc3)C2C1 (stereo unspecified) | 4.8 | 47 nM | 9.9 nM | 32.6 nM | 21.7 nM | – | – |
| O=C(NCc1ccc(F)cc1)N1CCN2C(=O)OC(c3ccccc3)(c3ccccc3)C2C1 (stereo unspecified) | 3.8 | 52 nM | 13.7 nM | 27.9 nM | 16.9 nM | 16.9 nM | 27.9 nM |
| CN1CCN2C(=O)OC(c3ccccc3)(c3ccccc3)C2C1 (stereo unspecified) | – | > 4000 nM | > 4000 nM | – | – | – | – |
| O=C(O)CNC(=O)N1CCN2C(=O)OC(c3ccccc3)(c3ccccc3)C2C1 (stereo unspecified) | – | > 4000 nM | > 4000 nM | – | – | – | – |
| O=C1OC(c2ccccc2)(c2ccccc2)C2CN(C(=S)NCCN3CCCCC3)CCN12 (stereo unspecified) | 1.3 | 354 nM | 280 nM | – | – | – | – |
| O=C1OC(c2ccccc2)(c2ccccc2)C2CN(C(=S)NCCN3CCOCC3)CCN12 (stereo unspecified) | 0.7 | 2560 nM | 3760 nM | – | – | – | – |
| O=C1OC(c2ccccc2)(c2ccccc2)C2CN(CCCCc3ccc(F)cc3)CCN12 (stereo unspecified) | 1 | 1100 nM | 1110 nM | – | – | – | – |
| O=C(NCCc1ccc2c(c1)OCO2)N1CCN2C(=O)OC(c3ccccc3)(c3ccccc3)C2C1 (stereo unspecified) | 1.2 | 690 nM | 567 nM | – | – | – | – |
| O=C(NCCc1ccc(F)cc1)N1CCN2C(=O)OC(c3ccccc3)(c3ccccc3)C2C1 (stereo unspecified) | 1 | 326 nM | 321 nM | – | – | – | – |
| CN(Cc1ccc(F)cc1)C(=O)N1CCN2C(=O)OC(c3ccccc3)(c3ccccc3)C2C1 (stereo unspecified) | 2.8 | 588 nM | 214 nM | – | – | – | – |
| O=C(CCc1ccc(F)cc1)N1CCN2C(=O)OC(c3ccccc3)(c3ccccc3)C2C1 (stereo unspecified) | 1.4 | 460 nM | 339 nM | – | – | – | – |
| O=C(NCCCCc1ccccc1)N1CCN2C(=O)OC(c3ccccc3)(c3ccccc3)C2C1 (stereo unspecified) | 0.8 | 437 nM | 537 nM | – | – | – | – |
| C[C@@H](NC(=O)N1CCN2C(=O)OC(c3ccccc3)(c3ccccc3)C2C1)c1ccccc1 (stereo partly specified) | 0.7 | 229 nM | 317 nM | – | – | – | – |
